Assay results from ChEMBL document CHEMBL1138477, “8-(4-Methoxyphenyl)pyrazolo[1,5-a]-1,3,5-triazines: selective and centrally active corticotropin-releasing factor receptor-1 (CRF1) antagonists” (J Med Chem, 2009).

Tests used:
[1] = biological target: T1, Corticotropin-releasing factor receptor 1 (Rattus norvegicus, UniProt P35353); test: Displacement of [125I]Tyr0-ovine CRF from CRF1 receptor in rat cortical membrane by gamma counting; type: cell membranes
T1 sequence (P35353 whole entry): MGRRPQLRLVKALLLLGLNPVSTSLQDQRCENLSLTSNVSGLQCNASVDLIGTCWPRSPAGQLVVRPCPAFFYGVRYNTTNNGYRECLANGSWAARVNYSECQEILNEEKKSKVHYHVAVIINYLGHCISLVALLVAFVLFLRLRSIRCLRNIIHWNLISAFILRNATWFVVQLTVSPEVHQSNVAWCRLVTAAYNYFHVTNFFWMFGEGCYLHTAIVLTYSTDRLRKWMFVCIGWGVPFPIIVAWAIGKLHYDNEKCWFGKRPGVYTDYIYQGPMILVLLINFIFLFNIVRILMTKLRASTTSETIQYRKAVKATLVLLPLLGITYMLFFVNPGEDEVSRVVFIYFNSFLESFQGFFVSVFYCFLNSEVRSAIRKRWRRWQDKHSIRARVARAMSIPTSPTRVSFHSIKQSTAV
Summary of the method: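 Inhibition of 125I-Tyr0-ovine-CRF binding to rat cortical membranes measured across dilutions of test drug; IC50 derived by iterative curve fitting.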

Canis familiaris = test: Ex vivo displacement of [125I]Tyr0-ovine CRF from CRF1 receptor in dog at 5 mg/kg, po measured in plasma after 2 hrs; type: functional; conditions: Canis lupus familiaris
Summary of the method: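 Beagle dogs given 5 mg/kg po (free base), in Labrafil or Tween-80/0.5% methylcellulose 1:99; plasma drawn 2 and 10 h postdose, diluted 10-fold in binding buffer, and tested for inhibition of 125I-Tyr0-ovine-CRF binding to rat receptors; mean ± SD, n = 3.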

[2] = biological target: T2, Alpha-1A adrenergic receptor (Homo sapiens, UniProt P35348); test: Binding affinity to adrenergic Alpha-1A receptor
T2 sequence (P35348 whole entry): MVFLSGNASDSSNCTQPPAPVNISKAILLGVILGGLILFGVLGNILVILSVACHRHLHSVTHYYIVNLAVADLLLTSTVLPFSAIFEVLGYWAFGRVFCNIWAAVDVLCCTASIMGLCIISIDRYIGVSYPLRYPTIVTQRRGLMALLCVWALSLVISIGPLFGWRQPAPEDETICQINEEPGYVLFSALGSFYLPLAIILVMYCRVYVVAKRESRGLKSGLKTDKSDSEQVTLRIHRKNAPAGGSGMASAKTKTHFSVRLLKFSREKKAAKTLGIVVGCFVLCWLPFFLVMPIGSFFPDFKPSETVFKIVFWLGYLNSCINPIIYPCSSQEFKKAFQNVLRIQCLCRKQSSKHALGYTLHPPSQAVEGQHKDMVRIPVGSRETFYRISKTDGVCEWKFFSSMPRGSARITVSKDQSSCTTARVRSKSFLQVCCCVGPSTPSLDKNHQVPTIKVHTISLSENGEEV

[3] = biological target: T3, Alpha-1B adrenergic receptor (Homo sapiens, UniProt P35368); test: Binding affinity to adrenergic alpha-1b receptor
T3 sequence (P35368 whole entry): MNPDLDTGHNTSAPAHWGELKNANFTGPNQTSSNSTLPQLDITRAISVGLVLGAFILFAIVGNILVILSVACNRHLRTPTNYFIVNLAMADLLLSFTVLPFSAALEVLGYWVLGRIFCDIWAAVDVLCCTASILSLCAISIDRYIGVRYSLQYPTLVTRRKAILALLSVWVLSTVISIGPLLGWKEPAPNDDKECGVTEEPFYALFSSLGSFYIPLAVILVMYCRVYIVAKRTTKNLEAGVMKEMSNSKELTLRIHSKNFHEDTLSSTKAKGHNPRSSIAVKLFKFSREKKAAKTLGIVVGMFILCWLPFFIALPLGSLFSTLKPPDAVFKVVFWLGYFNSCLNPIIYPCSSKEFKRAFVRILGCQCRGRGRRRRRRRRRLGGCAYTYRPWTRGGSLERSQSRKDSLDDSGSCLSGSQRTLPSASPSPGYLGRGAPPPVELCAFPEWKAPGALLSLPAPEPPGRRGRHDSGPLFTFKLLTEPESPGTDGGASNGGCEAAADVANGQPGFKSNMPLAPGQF

D(1A) dopamine receptor = D(1A) dopamine receptor (Homo sapiens, UniProt P21728); test: Binding affinity to dopamine D1 receptor
D(2) dopamine receptor = D(2) dopamine receptor (Homo sapiens, UniProt P14416); test: Binding affinity to dopamine D2 receptor
[4] = biological target: T4, Corticotropin-releasing factor-binding protein (Homo sapiens, UniProt P24387); test: Binding affinity to human recombinant CRF binding protein
T4 sequence (P24387 whole entry): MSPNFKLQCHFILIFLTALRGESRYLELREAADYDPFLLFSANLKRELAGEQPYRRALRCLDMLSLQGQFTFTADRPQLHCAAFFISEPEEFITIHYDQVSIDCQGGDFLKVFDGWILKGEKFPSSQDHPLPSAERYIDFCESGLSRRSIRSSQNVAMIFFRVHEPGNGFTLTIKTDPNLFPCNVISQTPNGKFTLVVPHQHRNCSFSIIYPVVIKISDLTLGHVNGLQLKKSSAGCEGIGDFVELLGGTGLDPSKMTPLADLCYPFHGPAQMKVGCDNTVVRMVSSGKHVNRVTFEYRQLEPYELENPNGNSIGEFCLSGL

[5] = Clearance in Beagle dog at 5 mg/kg, iv; type: ADME, organism-based, Canis lupus familiaris; set-up: dose 5 mg/kg, route intravenous; conditions: in vivo
Summary of the method: (§1)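 Male beagle dogs (8.0-11.0 kg) dosed iv or po (5 mg/kg oral suspension in 0.5% methylcellulose with 1% Tween-80); plasma sampled 0.25-24 h; liquid-liquid extraction with hexane/ether, LC/MS/MS, quantitation limit 1 ng/mL (2.42 nM); noncompartmental parameters as free base.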

[6] = Volume of distribution at steady state in Beagle dog at 5 mg/kg, iv; type: ADME, organism-based, Canis lupus familiaris; set-up: dose 5 mg/kg, route intravenous; conditions: in vivo, read-out: Vdss
Summary of the method: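 Male beagle dogs (8.0-11.0 kg) dosed intravenously. Plasma sampled at 0.25, 0.5, 1, 2, 4, 6, 8, 12 and 24 h after dosing. Liquid–liquid extraction in hexane/ether, then LC/MS/MS assay (quantitation limit 1 ng/mL). Concentrations expressed as free base. Parameters obtained by noncompartmental analysis as for rat. Mean ± SD.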

[7] = Elimination half life in Beagle dog at 5 mg/kg, iv; type: ADME, organism-based, Canis lupus familiaris; set-up: dose 5 mg/kg, route intravenous; conditions: in vivo, read-out: beta t1/2 (converted); summary of the method: as §1
[8] = Cmax in Beagle dog at 5 mg/kg, po; type: ADME, organism-based, Canis lupus familiaris; set-up: dose 5 mg/kg, route oral; conditions: in vivo; summary of the method: as §1
[9] = Tmax in Beagle dog at 5 mg/kg, po; type: ADME, organism-based, Canis lupus familiaris; set-up: dose 5 mg/kg, route oral; conditions: in vivo; summary of the method: as §1
[10] = Oral bioavailability in Beagle dog at 5 mg/kg; type: ADME, organism-based, Canis lupus familiaris; conditions: in vivo; summary of the method: as §1
Rattus norvegicus = test: Ex vivo receptor occupancy of CRF1 receptor in Sprague-Dawley rat brain at 3 mg/kg, po by [125I]sauvagine binding and autoradiography relative to control; type: functional
Summary of the method: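 Sprague-Dawley rats dosed po at 0.3, 1, 3, 10, 30 mg/kg in the defensive-withdrawal vehicle and protocol; brains removed, sectioned, frozen at -80 °C, then ex vivo binding gave occupancy relative to vehicle-treated rats; mean ± SEM.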

[11] = Clearance in Beagle dog at 1 mg/kg, iv; type: ADME, organism-based, Canis lupus familiaris; set-up: dose 1 mg/kg, route intravenous; conditions: in vivo; summary of the method: as §1

Sequence of D(2) dopamine receptor (P14416 whole entry): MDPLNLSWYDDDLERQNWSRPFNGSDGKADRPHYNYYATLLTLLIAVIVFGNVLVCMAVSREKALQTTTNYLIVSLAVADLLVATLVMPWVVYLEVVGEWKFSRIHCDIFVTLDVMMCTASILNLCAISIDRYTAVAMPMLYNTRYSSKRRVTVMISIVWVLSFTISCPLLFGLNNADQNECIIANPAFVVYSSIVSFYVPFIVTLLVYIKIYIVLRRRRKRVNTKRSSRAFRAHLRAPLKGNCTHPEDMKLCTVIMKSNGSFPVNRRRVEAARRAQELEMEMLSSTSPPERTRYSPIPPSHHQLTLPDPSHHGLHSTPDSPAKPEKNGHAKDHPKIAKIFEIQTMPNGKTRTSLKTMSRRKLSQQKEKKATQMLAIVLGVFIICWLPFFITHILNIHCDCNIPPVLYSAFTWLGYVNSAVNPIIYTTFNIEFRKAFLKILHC
Sequence of D(1A) dopamine receptor (P21728 whole entry): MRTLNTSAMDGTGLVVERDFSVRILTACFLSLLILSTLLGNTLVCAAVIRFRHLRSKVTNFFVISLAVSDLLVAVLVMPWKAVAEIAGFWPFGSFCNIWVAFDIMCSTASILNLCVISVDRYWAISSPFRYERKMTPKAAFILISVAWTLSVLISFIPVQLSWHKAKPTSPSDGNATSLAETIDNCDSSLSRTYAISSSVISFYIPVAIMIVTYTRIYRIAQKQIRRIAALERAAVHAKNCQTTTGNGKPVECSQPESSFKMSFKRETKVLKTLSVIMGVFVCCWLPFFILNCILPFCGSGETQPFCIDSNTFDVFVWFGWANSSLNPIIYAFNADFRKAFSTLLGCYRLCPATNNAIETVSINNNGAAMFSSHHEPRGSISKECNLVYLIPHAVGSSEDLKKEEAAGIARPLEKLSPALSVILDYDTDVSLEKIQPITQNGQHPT

Row | IC50 [1] [nM] | IC50 [2] [nM] | IC50 [3] [nM] | IC50 (D(1A) dopamine receptor) [nM] | IC50 (D(2) dopamine receptor) [nM] | IC50 [4] [nM] | clearance [5] [mL/min/kg] | Vd [6] [L/kg] | half-life [7] [h] | Cmax [8] [nM] | Tmax [9] [h] | bioavailability [10] [%] | clearance [11] [mL/min/kg] | Compound | inhibition in vivo at 5 mg/kg (Canis familiaris) [%] | Activity (Rattus norvegicus) [%]
1 | 1 | > 1000 | > 1000 | > 1000 | > 1000 | > 1000 | – | – | – | – | – | – | – | CCC(CC)Nc1nc(C)nc2c(-c3cc(F)c(OC)cc3Cl)c(C)nn12 | 97 | –
2 | 4.2 | > 1000 | > 1000 | > 1000 | > 1000 | > 1000 | 20 | 18.4 | 27.3 | 2380 | 0.5 | 34 | – | COCCN(CCOC)c1nc(C)nc2c(-c3ccc(OC)cc3C)c(C)nn12 | 75 | 48
3 | 1.98 | > 1000 | > 1000 | > 1000 | > 1000 | > 1000 | 11 | 23.7 | 40.2 | 1220 | 0.8 | 48 | – | COCCN(CCOC)c1nc(C)nc2c(-c3cc(C)c(OC)cc3C)c(C)nn12 | 84 | –
4 | 4.4 | > 1000 | > 1000 | > 1000 | > 1000 | > 1000 | – | – | – | – | – | – | 10 | CC[C@@H](C)Nc1nc(C)nc2c(-c3c(C)cc(OC)cc3OC)c(C)nn12 | 72 | –
